Source: PubChem
Hits are enriched below; roughly 1.3% of the tested compounds scored in any of these assays.
TDP2 inh: TDP2 (human) inhibition, absorbance primary screen; recombinant TDP2, T5PNP hydrolysis, p-nitrophenol absorbance 415 nm; inhibition, % at 12.8 µM; actives 0.34% (n = 370,000); AID 720702;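 active means inhibition above the mean of all tested compounds plus 3 SD, set per campaign, cut at about 25% in these data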;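 further: 0% = DMSO with enzyme and 100% = buffer with substrate but no TDP2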
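Material: recombinant human TDP2; quantity: TDP2 enzyme at 120 nM final; medium: Tris-HCl pH 7.5 with MgCl2; compound: single concentration, 12.8 µM nominal, with 1% DMSO; incubation: 2 h enzyme incubation at 37 °C; signal: epi absorbance; measure: percent inhibition; benchmarks: high control without enzyme, low control DMSO plus TDP2; repeats: singlicate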
LEDGF integ inh: blocks HIV-1 LEDGF/p75-dependent DNA integration | AID 743269 | inhibition, % at 3.7 µM | TR-FRET IN-LEDGF/p75 DNA integration, Eu/Cy5 | actives 0.64% (n = 370,000);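 active means inhibition above the screen-wide mean plus 3 SD, cut at about 13% in these data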;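 further: signal is the Cy5 over europium emission ratio at 671 and 618 nm; 0% = plate median of compound wells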
ASAP1 GAP inh: inhibitors of human ASAP1 ArfGAP activity; AID 624377; inhibition, % at 16.5 µM; Q9ULH1; ASAP1-stimulated ARF1 GTP hydrolysis, GDP FP detection; actives 0.19% (n = 360,000); in the data active means inhibition above about 25%;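 further: 0% = vehicle with enzyme and substrate and 100% = no enzyme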
Target sequence (Q9ULH1 325-724 limits assumed): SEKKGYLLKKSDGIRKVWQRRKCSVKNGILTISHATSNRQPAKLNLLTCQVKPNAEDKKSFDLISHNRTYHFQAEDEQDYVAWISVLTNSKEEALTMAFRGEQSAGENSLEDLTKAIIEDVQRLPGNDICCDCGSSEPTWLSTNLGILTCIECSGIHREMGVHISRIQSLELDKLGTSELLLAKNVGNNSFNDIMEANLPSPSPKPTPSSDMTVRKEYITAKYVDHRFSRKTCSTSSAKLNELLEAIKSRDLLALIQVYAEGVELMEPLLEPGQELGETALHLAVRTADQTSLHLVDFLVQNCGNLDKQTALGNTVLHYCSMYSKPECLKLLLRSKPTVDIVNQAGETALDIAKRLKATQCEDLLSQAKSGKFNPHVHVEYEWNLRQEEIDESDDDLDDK
CASP6 VEID inh: caspase-6 (human) enzyme inhibition | P55212 | purified caspase-6, Z-VEID-R110 cleavage fluorescence | inhibition, % at 12.5 µM | actives 0.53% (n = 350,000);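 active means mean inhibition across replicates at least about 35%, with every replicate also reaching that limit, limit read from the data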;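 further: 0% = median of neutral control wells and 100% = no fluorescence left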
ARFGAP1 inh: inhibitors of rat ARFGAP1; Q62848; Arfgap1-stimulated ARF1 GTP hydrolysis, GDP FP detection; inhibition, % at 16.5 µM; actives 0.26% (n = 360,000); AID 651572;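 active means inhibition above a per-plate limit, mean inhibition of low control wells plus 3 SD, cut at about 25% in these data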;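 further: 0% = DMSO wells with enzyme and 100% = wells lacking Arfgap1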
Target sequence (Q62848 1-136 limits assumed): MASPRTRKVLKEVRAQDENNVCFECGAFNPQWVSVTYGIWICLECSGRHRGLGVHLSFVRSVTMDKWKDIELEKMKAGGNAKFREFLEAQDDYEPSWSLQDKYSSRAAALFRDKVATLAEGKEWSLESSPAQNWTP
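Replicates: Single well per compound | Assay system: Truncated rat Arfgap1 GAP domain | Control set: No-Arfgap1 wells (100%) versus DMSO full-reaction wells (0%) | Times: Enzyme reaction 120 min at 25 °C after 20 min preincubation | Reagent: Human ARF1(Δ1-17)-GTP substrate | Measured by: Tracer-displacement fluorescence polarization with EDTA stop, 620/688 nm | Measure: Percent inhibition of Arfgap1-stimulated GTP hydrolysis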
ASAP1 inh confirm: confirmation of human ASAP1 inhibitors; shares compounds with ASAP1 GAP inh; ASAP1-stimulated Arf1 GTPase, GDP fluorescence polarization; inhibition, % at 16.5 µM; actives 37% (n = 620); AID 624431;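 active means mean inhibition over triplicates exceeds the hit threshold derived for the earlier primary screening run, cut at about 25% in these data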
Numbers without * were called inactive; . = no result shown.

SMILES	TDP2 inh	LEDGF integ inh	ASAP1 GAP inh	CASP6 VEID inh	ARFGAP1 inh	ASAP1 inh confirm
Cn1cccc1Cc1nnc(SCC(=O)N2CCOCC2)n1-c1ccc(F)cc1	2.0	-1.4	25.4*	-1.1	9.3	0.5
C=CCN(CC=C)CCOc1cc(C)ccc1[N+](=O)[O-]	7.8	-2.7	24.9*	-20.5	-7.8	0.1
CC1CCCCN1C(=O)COC(=O)c1cc([N+](=O)[O-])ccc1N1CCOCC1 (stereo unspecified)	-17.9	-5.0	29.4*	6.0	2.8	3.8
Cc1nc2c(o1)CCc1ccccc1C2O (stereo unspecified)	2.3	-1.1	3.3	.	-9.1	.
CC(Cc1cccs1)NC(=S)Nc1ccc(Cl)cc1 (stereo unspecified)	-4.2	1.6	28.6*	-4.8	4.7	5.6
O=C1OCCC1Sc1nnc(-c2ccco2)n1-c1ccccc1 (stereo unspecified)	-11.8	-3.0	3.9	1.6	-1.6	.
O=C(NCc1ccco1)C12CN(Cc3ccccc3)CC1C(c1cccc([N+](=O)[O-])c1)=NO2 (stereo unspecified)	6.8	-0.9	24.8*	2.0	0.3	7.9
CC(/C=C1\SC(=S)N(CCC(=O)Nc2cccc(C(=O)O)c2)C1=O)=C\c1ccccc1	0.7	1.0	0.4	69.5*	2.6	.
Cc1ccc(Cl)c2sc(NC(=O)C3=COCCO3)nc12	-5.6	2.4	26.8*	-2.1	7.9	14.2
Cc1occc1-c1nnc(SCC(=O)NCc2cccs2)n1-c1ccc(F)cc1	2.7	3.8	26.3*	.	-3.6	5.7
COc1cc(/C=C2\OC(=O)c3c(OC)cccc32)ccc1O	-8.1	-3.2	9.9	.	21.4	.
COc1cc2c3nnc(-c4ccc(F)cc4)c-3cn(Cc3cccc(C)c3)c2cc1OC	-5.2	4.2	122.7*	-1.0	-6.3	181.0*
O=C(O)C1CCCCC1C(=O)Nc1ccc(OCc2ccccc2)cc1 (stereo unspecified)	-3.3	-1.6	0.6	0.2	-3.9	.
Cc1cccc(C)c1-n1c(SCC(=O)Nc2ccc(C(=O)O)cc2)nnc1-c1cccc(S(=O)(=O)N(C)C)c1	-1.7	1.9	-1.5	2.5	-0.1	.
O=C1C=CC(=O)N1c1cccc2cccnc12	-6.3	3.2	25.2*	29.5	2.5	3.2
COc1ccccc1CN=Cc1[nH]c2ccc(Br)c(Cl)c2c1O	-0.1	0.8	-10.1	.	-8.8	.
CCOc1ccc(/C=C/C2=Cc3c(sc(NC(=O)CSc4n[nH]c(N)n4)c3C#N)C(C)(C)C2)cc1	-14.4	6.5	4.7	.	-8.0	.
O=C(CSc1n[nH]c(C2CCCC2)n1)NC1CCCC1	-2.1	0.6	-1.6	.	2.9	.
O=C(CN1CCOCC1)N[C@H]1CC[C@H](CCNC(=O)C2CCCCC2)O[C@@H]1CO	.	.	.	0.1	.	.
Cc1ccc(C(=O)O/N=C/c2c(C)nn(C)c2Cl)cc1	1.2	-0.1	26.6*	1.6	3.9	0.1
CCC(=O)c1ccc(OC(=O)C2CCN(C3=NS(=O)(=O)c4ccccc43)CC2)cc1	-5.5	-1.7	26.7*	-0.3	-2.6	8.9
COC/C=C/C1=CC2=CC(=O)C(C)(OC(=O)C3CCCC3)C(=O)C2=CO1 (stereo unspecified)	-0.3	64.5*	20.9	35.5*	-3.1	.
Cn1cc(SCC(=O)NC2CCCCC2)c2ccccc21	-5.6	5.2	26.7*	-1.6	15.8	13.1
Cc1ccc(NC(=O)CSc2ncccc2C(=O)Oc2cccc([N+](=O)[O-])c2)cc1Cl	-16.2	-2.5	44.0*	0.9	7.2	39.0*
O=C(C[C@@H]1CC[C@@H]2[C@H](COC[C@@H](O)CN2Cc2ccncc2)O1)NCC1CC1	.	.	.	-2.1	.	.
SMILES	TDP2 inh	LEDGF integ inh	ASAP1 GAP inh	CASP6 VEID inh	ARFGAP1 inh	ASAP1 inh confirm
COc1cccc(OC(=O)N2CCOCC2)c1	1.9	-4.8	-7.1	-2.7	2.8	.
CCOC(=O)Cn1c(-c2ccccc2)nc2ccccc2c1=O	7.1	-3.4	25.6*	.	4.2	-0.1
CN1C=C/C(=C\c2cc[n+](C)c3ccccc23)c2ccccc21	28.0*	1.6	1.7	-1.5	6.3	.
Cc1[nH]c2ccccc2c1CC(=O)Nc1ccc(Nc2cccnc2)c(Br)c1	2.5	-0.9	27.1*	0.5	21.4	15.9
COc1ccc(C(=O)Nc2ccc(Cl)cc2C(=O)NCc2ccco2)cc1	3.8	7.8	27.2*	.	3.8	7.3
Cc1cc(C)cc(NC(=O)CSc2nc(CSc3ccc(Cl)cc3)cc(=O)[nH]2)c1	-0.3	-5.7	26.2*	-5.6	11.2	-3.6
COc1ccc(C(=O)Nc2nc3cc4c(cc3s2)OCO4)c(OC)c1	-5.1	-2.7	31.4*	-2.4	7.8	41.4*
CCOc1ccc(N2CC(C(=O)NCC(=O)Nc3ccc(F)c(F)c3F)CC2=O)cc1 (stereo unspecified)	0.6	0.4	7.0	43.8*	-4.9	.
Cc1ccsc1C(=O)OCC(=O)NC1CCCCC1	7.8	-3.8	29.3*	-2.5	-0.9	5.8
O=C(c1cccs1)N1CC=C(c2ccccc2)CC1	1.1	-1.8	4.6	-4.1	-10.4	.
COc1ccccc1C(=O)NCCC(=O)N1CCCC(C)C1 (stereo unspecified)	4.1	2.6	0.9	-0.7	3.8	.
CCC(C)(C)NC(=O)C(OC(=O)c1ccco1)c1ccccc1F (stereo unspecified)	-24.0	1.0	-3.4	3.2	5.7	.
COCCc1ncc(CN2CCC(C(=O)Nc3ccc(-n4cccn4)cc3)CC2)cn1	0.6	1.1	3.9	0.7	-8.2	.
COc1ccc(S(=O)(=O)n2cnc3ccccc32)cc1OC	11.3	4.1	0.6	61.7*	-4.2	.
CC(C)OC(=O)c1sc2nc(-c3ccccc3)ccc2c1N	4.2	-3.2	-10.8	1.2	3.4	.
O=C(COc1ccc(/C=N/NC(=O)c2cc3ccccc3o2)cc1Br)Nc1ccccc1	-1.2	-0.3	75.5*	.	16.8	83.7*
C[C@@H]1CN([C@H](C)CO)C(=O)c2cccc(NC(=O)Nc3ccccc3)c2O[C@@H]1CN(C)S(=O)(=O)c1ccc(F)cc1	.	.	.	0.5	.	.
CCOC(=O)c1sc(Nc2nc3c(OC)cccc3s2)nc1C	-4.4	-0.8	25.4*	.	0.7	14.3
CO[C@H]1CN(C)C(=O)c2cc(NC(=O)c3ccno3)ccc2OC[C@@H](C)N(S(C)(=O)=O)C[C@@H]1C	.	.	.	-1.0	.	.
COc1ccc(/C=C2/Sc3ccc(C(=O)NCCCN4CCOCC4)cc3NC2=O)cc1OC	-10.0	-3.0	31.9*	-5.8	17.4	89.4*
